Assay outcomes as filed in PubChem BioAssay.
HGIII-sPLA2 inh: Inhibits HGIII-sPLA2 liposome hydrolysis, primary screen. inhibition, % at 12.2 µM. actives 0.56% (n = 370,000). AID 743126. QFRET BODIPY PC-A2 liposome hydrolysis, fluorescence. Q9NZ20;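 active = inhibition above mean plus 3 SD of compounds lying within the high and low control bounds, cut at about 19% in these data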
procasp3 activ: procaspase-3 (human) activation; P42574; recombinant procaspase-3 D3A, Ac-DEVD-pNA absorbance 405 nm; activation, % at 8.5 µM; actives 0.11% (n = 330,000);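 active = activation above the mean of all tested compounds plus 3 SD, cut at about 21% in these data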
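System: Procaspase-3 D3A mutant. Medium: Zinc-free 300 mM NaCl, 50 mM HEPES, 0.01% Triton X-100. Schedule: 1 h preincubation plus 2 h reaction at 25 °C. Measured by: 405 nm absorbance of p-nitroaniline, reads at 0 and 120 min. Read-out: percent activation relative to control range.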
procasp7 counter: activates human procaspase-7, counter-screen for procaspase-3 activators; AID 463210; activation, % at 8.5 µM; P55210; recombinant procaspase-7, Ac-DEVD-pNA absorbance 405 nm; D23A/D198A/D206A triple mutant, cannot self-cleave; scale: DMSO 0, 5 µM enzyme 100; actives 0.093% (n = 330,000);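 active = percent activation above the screen-wide mean plus 3 SD, cut at about 25% in these data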
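Assay system – Uncleavable procaspase-7 mutant enzyme · Quantity – 2 µM procaspase-7 mutant as dispensed · Times – 1 h preincubation, 2 h reaction · Dosing – single nominal 8.5 µM compound dose, 0.8% DMSO final · Buffer or medium – Zinc-free 50 mM HEPES buffer, pH 7.4, with NaCl and Triton X-100 · Detection – Epi-absorbance of released pNA at 405 nm, two timepoints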
Arr AP2 block: inhibitors of human beta-arrestin and AP2 interaction | FITC-arrestin peptide / GST-AP2 beads, flow cytometry; AP2 beta2 appendage carries R879A mutation | AID 504490 | actives 0.31% (n = 340,000) | inhibition, % at 10 µM;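 active = inhibition above a set limit, near 3 SD of compounds lacking own fluorescence, cut at about 54% in these data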
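System: GST-AP2 R879A bound to glutathione beads, E. coli-expressed. Also added: 50 nM FITC-arrestin peptide. Schedule: compound with beads 12 min RT, then probe 1 h RT. Signal: bead flow cytometry, FITC channel. Read-out basis: percent response.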
PLCg1 inh: PLC-gamma1 (human) inhibition, primary screen; P19174; purified PLC-gamma1, fluorogenic substrate, fluorescence; inhibition, % at 12.2 µM; actives 0.84% (n = 370,000); AID 720700; in the data active = inhibition above about 9.5%
PLC-beta3 inh: inhibitors of human phospholipase C beta3; Q01970; AID 720704; Purified PLC-beta3, fluorogenic substrate, fluorescence; actives 0.18% (n = 370,000); inhibition, % at 12.2 µM; in the data active = inhibition above about 11%
Numbers stand for hits; – = inactive; · = not tested or not shown. In the library only some 1.9% were active in any assay of this set; here they are far more common.

SMILES	HGIII-sPLA2 inh	procasp3 activ	procasp7 counter	Arr AP2 block	PLCg1 inh	PLC-beta3 inh
Cc1cccc(C)c1-n1nnnc1C(c1ccccc1OC(F)(F)F)N1CCN(C/C=C/c2ccccc2)CC1 (stereo not drawn)	–	·	·	·	12	–
O=C(Nc1ccccc1)C1CCCCC1	–	–	–	–	–	–
Cc1cc(C)nc(NCC(O)CNc2ccccc2C)n1 (stereo not drawn)	–	–	–	–	–	–
Cc1cc(C)c(C)c(OCC(=O)NCC2CCCO2)c1 (stereo not drawn)	–	–	–	–	12.1	–
CCOc1cccc(C2c3c(oc4ccccc4c3=O)C(=O)N2c2ccccn2)c1 (stereo not drawn)	–	–	–	·	–	–
CC1(C(=O)O)CCC(C(=O)Nc2ccc(OC(F)(F)Cl)cc2)C1(C)C (stereo not drawn)	–	–	–	–	–	–
CCN(CC)c1ccc(NC2=C(Cl)C(=O)c3ccccc3C2=O)cc1	·	–	–	55	·	·
Cc1ccc2c(c1)N(S(=O)(=O)c1ccc(CN3C(=O)c4cccnc4C3=O)s1)CCO2	–	–	–	–	12	–
CCOC(=O)Cn1nnc(-c2ccc([N+](=O)[O-])cc2)n1	–	–	–	–	9.6	–
CCCCn1c(NS(=O)(=O)c2ccccc2)c(S(=O)(=O)c2ccc(C)cc2)c2nc3ccccc3nc21	26.5	–	–	–	16.9	–
CC(=O)Nc1c(O)nc(SCC(=O)Nc2c(C)cccc2C)[nH]c1=O	–	–	–	–	12	12
OC(c1ccccc1)(c1ccccc1)C1CCN(CCCOc2ccc(-c3cccnc3)cc2)CC1	–	·	·	·	–	–
CC(C)Oc1ccc(C(=O)NC2CCCCC2)cc1	–	–	–	–	–	–
NC(=O)C1CCN(C(=O)CCn2c(=O)oc3ccccc32)CC1	–	–	–	–	–	–
O=C(OCC12CC3CC(CC(C3)C1)C2)c1ccc(NCc2cc(O)ccc2O)cc1	29	·	·	–	–	–
CC(C)Oc1ccc(C(CCN)C2CCCCC2)cc1 (stereo not drawn)	–	–	–	–	11.8	–
CCC(C)CN1C(=O)CSCC1(C)C(=O)Nc1ccc2c(c1)OCCO2 (stereo not drawn)	–	·	·	·	–	–
C=CCN1C(=O)[C@H](CC(=O)N2CCC(c3ccccc3)CC2)[C@@]2(C(=O)OCC)CCCC=C12	–	·	·	·	–	–
Cc1[nH]n(-c2ccccc2)c(=O)c1C(c1cccc([N+](=O)[O-])c1)c1c(C)[nH]n(-c2ccccc2)c1=O	–	–	–	–	13	–
O=C1SC(SC(=Nc2ccccc2)Nc2ccccc2)C(=O)N1c1ccccc1 (stereo not drawn)	–	–	–	–	–	14
Cc1ccc(-c2nnn(CCC(=O)N3CCCCC3C)n2)cc1 (stereo not drawn)	–	–	–	–	12.5	–
Cc1ccc(N(C(=O)CNC(=O)c2ccco2)C(C(=O)NCC2CCCO2)c2ccccc2)c(C)c1 (stereo not drawn)	–	–	–	–	–	–
N#Cc1ccc(-c2csc(NNC(=O)c3ccccc3)n2)cc1	39	–	–	–	–	–
Cc1noc(C)c1COc1ccc(C(=O)OCc2nnc(-c3ccc(Cl)cc3)o2)cc1	–	–	–	–	12.2	–
CNc1ccc(C(=O)OCC(=O)NC(=O)NC2CCCC2)cc1[N+](=O)[O-]	–	–	–	–	12.7	–
SMILES	HGIII-sPLA2 inh	procasp3 activ	procasp7 counter	Arr AP2 block	PLCg1 inh	PLC-beta3 inh
Clc1ccc(C2Nc3cccc4cccc(c34)N2)cc1Cl	–	–	–	–	–	–
CCCC[C@@H]1C(=O)N2N=Cc3ccccc3[C@H]2N2N=Cc3ccccc3[C@@H]12	–	·	·	·	–	–
CC(=NNC(=O)c1ccncc1)c1ccccc1O	–	·	·	–	–	–
O=C1c2cccc(NCCNCCO)c2C(=O)c2cccc(NCCNCCO)c21	30	·	·	–	–	–
Nc1ccc2c(c1)C/C(=C/c1ccco1)C2=O	22	–	–	–	–	–
CCCCn1c(NC(=O)c2ccco2)c(S(=O)(=O)c2ccc(C)cc2)c2nc3ccccc3nc21	–	·	·	–	–	–
CC(C)CNS(=O)(=O)/C=C/c1ccccc1CNC(=O)OC(C)(C)C	–	·	·	·	–	–
CCN(CC)CCCn1c2c(c(SCC(=O)Nc3cccc(C(C)=O)c3)nc1=O)CCC2	–	–	–	–	–	–
Cc1cccc(N=NC(=S)NNc2cccc(C)c2)c1	27	·	·	–	–	–
O=C(Nc1ccc(Cl)cc1Cl)c1cccc(N2C(=O)C=CC2=O)c1	23	–	–	–	–	–
C#CCOCCOCCOCCNc1nc(N2CCOCC2)nc(N2CCN(C(=O)[C@H]([C@@H](C)CC)n3cc(CCCN=C(N)N)nn3)CC2)n1	–	–	–	–	10	–
COC(=O)CNC(=O)C1Cc2ccccc2CN1S(=O)(=O)c1ccc(F)cc1 (stereo not drawn)	–	–	–	–	9.6	–
CCCNC(=O)C(=O)Nc1ccc(N(C)C)cc1	–	–	–	–	11	–
CC1=NN(c2cccc(C(=O)O)c2)C(=O)/C1=C\C=C\c1ccco1	–	–	–	–	23.4	–
CC(C)c1cc(C(C)C)c(S(=O)(=O)N2CCCC(C(=O)N3CCN(Cc4ccccc4)CC3)C2)c(C(C)C)c1 (stereo not drawn)	–	·	·	·	–	–
Cn1c(=O)c(=O)n(C)c2cc(S(=O)(=O)N3CCN(CCO)CC3)ccc21	–	·	·	·	–	–
COc1ccc(S(=O)(=O)N(CC(=O)NC(C)C)Cc2ccccc2)cc1	–	–	–	–	–	–
COc1ccc(N(CC(=O)Nc2cccc(C(=O)O)c2)S(=O)(=O)c2c(C)noc2C)cc1	–	–	–	–	13	–
O=[N+]([O-])c1ccc(N/N=C/c2ccc(O)c(O)c2O)c(S(=O)(=O)N2CCOCC2)c1	–	·	·	–	10.6	–
COCCNC[C@@]12CO[C@H](c3ccc(Cl)cc3)N1[C@@H](c1ccc(Cl)cc1)SC2	–	·	·	·	–	–
C[C@@H]1CCC(=O)N(C[C@@H](C)CSc2ccccc2)CC1	–	–	–	–	10.9	–
Cc1cc(NC(=O)CC2CCCC2)n(-c2nc3ccccc3[nH]2)n1	–	–	–	–	–	–
COc1ccc(-c2cc(-c3nnc(SCc4cccc5ccccc45)n3N)[nH]n2)cc1	–	·	·	·	–	–
